Test [1] can be described thus: Cytotoxicity against human breast cancer cells. To be noted: Cancer cell lines; for TGI: read-out: pTGI (converted). In kind it is functional. Put shortly: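 MTT cytotoxicity assay in breast cancer cell lines; proliferation expressed as percent growth inhibition relative to vehicle-treated control cells; IC50 reported.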
The nature of test [2]: Inhibition of plasma membrane electron transport pathway in human HL60 cells by WST1 reduction assay. To be noted: HL-60. The test is classed as cell-based. Put shortly: (§1)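 Cells at 10^5 per well in 0.1 ml pretreated 30 min with compound in DMSO (<0.1% final), then WST-1/mPMS added (final 500 µM and 20 µM); WST-1 reduction followed in real time at 450 nm; averages ± S.E.M. of four independent experiments.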
On the technique in general: Tetrazolium assays rely on reduction of a dye to a coloured formazan, in cell work by metabolically active cells.

Test [3] is described as follows: Cytotoxicity against human Non-small cell lung carcinoma cells. The test is classed as functional. To be noted: for TGI: read-out: pTGI (converted). Put shortly:
(§2)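 NCI 60-cell-line human tumour screen, with subpanels for leukemia, melanoma, lung, colon, kidney, ovary, breast, prostate and CNS. Compounds were dissolved in DMSO and tested at five ten-fold dilutions, highest 10^-4 M (10^-3 M for some). Endpoints were GI50, TGI and LC50, reported as negative log molar. Some compounds were assayed once, others two or three times.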

Test [4] can be described thus: Cytotoxicity against human prostate cancer cells. In kind it is functional. To be noted: Cancer cell lines; for TGI: read-out: pTGI (converted). Put shortly: as §2
A short description of test [5]: Cytotoxicity against human leukemia cells. The test is classed as functional. To be noted: Leukemia cell; for CC50: read-out: pLC50 (the source's name) (converted); for TGI: read-out: pTGI (converted). Put shortly: as §2
A short description of test [6]: Cytotoxicity against human melanoma cells. The test is classed as functional. To be noted: Melanoma cell; for CC50: read-out: pLC50 (the source's name) (converted); for TGI: read-out: pTGI (converted).
Test [7] in a line: Cytotoxicity against human central nervous system cancer cells. In kind it is functional. To be noted: Cancer cell lines; for CC50: read-out: pLC50 (the source's name) (converted); for TGI: read-out: pTGI (converted). Put shortly: as §2
The subject of another test is Mo7e. In words: Antiproliferative activity against human Mo7e cells after 48 hrs by MTT assay. The test is classed as functional, cell-based.
Test [8] is described as follows: Inhibition of plasma membrane electron transport pathway in human HL60 cells at 200 uM by WST1 reduction assay. In kind it is cell-based. To be noted: HL-60.
A short description of test [9]: Cytotoxicity against human renal cancer cells. The test is classed as functional. To be noted: Cancer cell lines; for CC50: read-out: pLC50 (the source's name) (converted); for TGI: read-out: pTGI (converted). Put shortly: as §2
Test [10] is described as follows: Cytotoxicity against human ovarian cancer cells. The test is classed as functional. To be noted: Cancer cell lines; for TGI: read-out: pTGI (converted).
A short description of test [11]: Cytotoxicity against human colon cancer cells. The test is classed as functional. To be noted: Cancer cell lines; for TGI: read-out: pTGI (converted). Put shortly: as §2
Another test deals with HEL. Kind of test: Antiproliferative activity against human HEL cells after 48 hrs by MTT assay. The test is classed as functional, cell-based.
In another test the test system is B1647. Kind of test: Antiproliferative activity against human B1647 cells after 48 hrs by MTT assay. In kind it is functional, cell-based.
The nature of test [12]: Inhibition of plasma membrane electron transport pathway in mitochondrial gene-knockout human HL60p'0 cells by WST1 reduction assay. Put shortly:
as §1

Test [13] in a line: Inhibition of plasma membrane electron transport pathway in human B1647 cells by WST1 reduction assay. The test is classed as cell-based. Put shortly: as §1
Test [14] is described as follows: Inhibition of plasma membrane electron transport pathway in human HEL cells by WST1 reduction assay. The test is classed as cell-based. Put shortly:
as §1

Test [15] is described as follows: Inhibition of plasma membrane electron transport pathway in human Mo7e cells by WST1 reduction assay. The test is classed as cell-based. Put shortly:
as §1

In test [16] the test system is MCF7. In words: Inhibition of proteasome in human MCF7 cells assessed as effect on stability of BCA2 protein at 1 umol/L in presence of cyclohexamide after 8 hrs by Western blot. Put shortly: (§3)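 MCF7 cells, 1×10^6 seeded per well, grown overnight; cycloheximide 100 μmol/L added alone or with MG-132 (10 μmol/L) or compound, total 8 and 16 h; lysates Western blotted with anti-BCA2, anti-C-erbB2 and β-actin antibodies; BCA2 and C-erbB2 levels expressed relative to β-actin by densitometry.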

Test [17] has as its system MCF7. Kind of test: Inhibition of proteasome in human MCF7 cells assessed as effect on stability of BCA2 protein at 10 umol/L in presence of cyclohexamide after 8 hrs by Western blot. Put shortly:
as §3
In general terms: A western blot detects proteins with antibodies after separation by electrophoresis.

For test [18], the system named is MCF7. In words: Cytotoxicity against human MCF7 cells. In kind it is functional, cell-based.
Test [19] has as its system MCF7. In words: Inhibition of proteasome in human MCF7 cells assessed as increase in stability of BCA2 protein at 10 umol/L in presence of cyclohexamide after 16 hrs by Western blot. Put shortly: as §3
In the next test the test system is MDA-MB-231. Kind of test: Cytotoxicity against human MDA-MB-231 cells. In kind it is functional, cell-based.
The nature of test [20]: Cytotoxicity against human mitochondrial gene-knockout human HL60p'0 cells after 48 hrs by MTT assay. The test is classed as functional, cell-based.
For another test, the system named is HL-60. In words: Cytotoxicity against human HL60 cells after 48 hrs by MTT assay. The test is classed as functional, cell-based. To be noted: HL-60, 48 h.
[21] abbreviates: read-out: pLC50 (the source's name) (converted).

The source made the active and inactive calls. The calls are words filed in the database; no cut-off is given here. Where a SMILES comes first, the peptide text is derived from it. The star is where a group is joined. Cbz = O=C(OCc1ccccc1)*

For `CN1C(=O)/C(=C/c2cccc(/C=C3/C(=O)N(C)c4ccccc43)n2)c2ccccc21`, the GI50 (commonly the concentration giving 50% growth inhibition) in test [1] is 8.91 µM; in test [3], 12 µM; in test [4], 13.5 µM; in [5], 3.09 µM; in test [6], 4.9 µM; in [7], 7.59 µM. Also, the GI50 in [9], in test [10] and in test [11] was 10 µM throughout. Besides, the TGI is 33.1 µM in test [1]; 30.2 µM in test [3]; 22.4 µM in [6]; 29.5 µM in [7]; 23.4 µM in test [9]; 29.5 µM in test [10]. In [11], the TGI is 28.2 µM. Also, the IC50 in test [2] and in [12] was > 117 µM throughout. The CC50 is 43.7 µM in test [6], 50.1 µM in [7] and 46.8 µM in test [9]. The result in the test with Mo7e, with HEL and in the test with B1647 was Active. Besides, the result in [8] was inactive.

In the case of `O=C1Nc2ccc(C(=O)O)cc2/C1=C\c1cccc(/C=C2/C(=O)Nc3ccc(C(=O)O)cc32)n1`, the IC50 in test [2] and in [12] was > 117 µM throughout. Besides, the GI50 in test [5] was 6.17 µM; in test [7], 72.4 µM. Further, the CC50 in test [5] is 34.7 µM. The TGI in test [5] was 21.4 µM; in test [7] it was 87.1 µM. The result with Mo7e, in the test with HEL and with B1647 was Active. Also, the result in [8] was inactive.

Turning to `CN(C)c1ccc2c(c1)/C(=C\c1cccc(/C=C3/C(=O)Nc4ccc(N(C)C)cc43)n1)C(=O)N2`, the concentration for 50% growth inhibition (GI50) in test [1] was 6.03 µM; in test [3], 5.25 µM; in [4], 3.55 µM; in test [5], 2.34 µM; in [6], 4.37 µM; in test [7] it was 4.37 µM. For the same molecule, the GI50 in test [9] was 8.71 µM; in [10] it was 7.59 µM; in [11] it was 6.76 µM. Further, the TGI in test [1] is 69.2 µM; in test [3], 43.7 µM; in test [4], 29.5 µM; in [5], 9.55 µM; in test [6], 30.2 µM; in [7], 44.7 µM. For the same molecule, the TGI in [11] was 38.9 µM. Further, the IC50 in test [2] and in [12] was > 117 µM each time. Further, the CC50 in test [6] is 60.3 µM; in test [7], 89.1 µM. Further, the result with Mo7e, with HEL and in the test on B1647 was Active. Further, the result in test [8] was inactive.

For the molecule `CC(=O)n1c(=O)/c(=C/c2c[nH]c3ccccc23)n(C(C)=O)c(=O)/c1=C/c1c[nH]c2ccccc12`, the concentration for 50% growth inhibition (GI50) in test [1] is 66.1 µM; in [3], 85.1 µM; in test [5], 93.3 µM; in test [6], 87.1 µM; in [7] it was 75.9 µM; in test [9] it was 29.5 µM. This molecule had a GI50 in test [10] of 79.4 µM. Besides, the IC50 in test [2] and in [12] was > 117 µM each time. For the same molecule, the outcome in the test with Mo7e, with HEL and in the test on B1647 was Active. For the same molecule, the result in [8] was inactive.

As for `O=C1Nc2ccc(O)cc2/C1=C\c1cccc(/C=C2/C(=O)Nc3ccc(O)cc32)n1`, the GI50 was 40.7 µM in test [1]; 33.9 µM in test [3]; 20 µM in test [4]; 17.4 µM in [5]; 83.2 µM in [6]; 40.7 µM in test [7]. Further, the GI50 in test [9] is 34.7 µM; in test [10] it was 83.2 µM; in test [11] it was 38.9 µM. Moreover, the TGI was 85.1 µM in test [1], 55 µM in test [5] and 69.2 µM in test [9]. In addition, the IC50 (commonly the concentration that gives 50% inhibition) in test [2] is > 117 µM; in test [13], 40 µM; in test [14], 40 µM; in test [15], 40 µM; in test [12], > 117 µM. Besides, the values for the CC50 in test [5] and in [9] were 93.3 µM and 95.5 µM, respectively. The result with Mo7e, in the test on HEL and in the test on B1647 was Active.

For `O=c1[nH]/c(=C\c2c[nH]c3ccccc23)c(=O)[nH]/c1=C\c1c[nH]c2ccccc12`, the GI50 in test [1] is 64.6 µM; in [3] it was 97.7 µM; in test [6] it was 55 µM; in test [7], 64.6 µM; in [9], 70.8 µM. In addition, the IC50 in test [2] and in test [12] was > 117 µM in each case. Besides, the result in the test with Mo7e, in the test on HEL and in the test on B1647 was Active. Further, the outcome in test [8] was inactive.

`CC(C)C[C@@H](C=O)NC(=O)[C@H](CC(C)C)NC(=O)[C@H](CC(C)C)NC(=O)OCc1ccccc1` [MG-132] (Cbz-Leu-Leu-Leu-aldehyde): in the test with MCF7 [16], the result was inactive. In addition, the result in the test with MCF7 [17] was Active. Moreover, the results for the IC50 in the test on MCF7 [18] and in the test on MDA-MB-231 were 0.3 µM and 0.25 µM, respectively. Also, the fold change (FC) in the test with MCF7 [19] was > 10.

As to `O=C1Nc2ccc(Cl)cc2/C1=C\c1cccc(/C=C2/C(=O)Nc3ccc(Cl)cc32)n1`, the GI50 in [1] is 1.12 µM; in test [3], 1.74 µM; in [4], 1.51 µM; in test [5], 0.661 µM; in test [6], 0.692 µM; in [7], 0.891 µM. The GI50 is 1.26 µM in test [9], 1.26 µM in test [10] and 0.933 µM in test [11]. The CC50 was 22.9 µM in test [1] (setting [21]); 20 µM in test [3] (setting [21]); 24.5 µM in [4] (setting [21]); 47.9 µM in [5]; 7.94 µM in test [6]; 14.8 µM in test [7]. In addition, the CC50 is 7.59 µM in test [9], 17.8 µM in [10] (setting [21]) and 15.1 µM in [11] (setting [21]). The TGI was 4.17 µM in test [1]; 4.37 µM in [3]; 6.61 µM in test [4]; 4.9 µM in test [5]; 1.91 µM in test [6]; 2.75 µM in [7]. Moreover, the figures for the TGI in test [9], in test [10] and in test [11] were 2.95 µM, 4.17 µM and 2.57 µM, respectively. Further, the IC50 in [20] is 3 µM; in [2], > 117 µM; in the test on HL-60, 3 µM; in [12], > 117 µM. Further, the outcome in the test with Mo7e, in the test on HEL and in the test with B1647 was Active.

These data come from ChEMBL document CHEMBL1155808, “Antitumor activity of bis-indole derivatives” (J Med Chem, 2008).
